Laboratory results as given in ChEMBL document CHEMBL3259714, “Pyrazolo[4,3-e][1,2,4]triazine sulfonamides as carbonic anhydrase inhibitors with antitumor activity” (Bioorg Med Chem, 2014).

Columns and labels:
MCF7 [1] = experiment: Cytotoxicity against human MCF7 cells assessed as growth inhibition after 24 hrs by MTT assay; type: functional, cell-based; settings: for IC50: MCF7, 24 h
Method in brief: (§1)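 Confluent cells in 6-well plates treated 24 h with a range of concentrations, then washed with PBS. MTT (0.5 mg/ml in PBS) added for 4 h at 37 °C, 5% CO₂. Dye dissolved in 0.1 mol/l HCl in isopropanol and read at 570 nm. Viability given as % of untreated control, run in triplicate. IC50 taken from dose-response curves as 50% viable cells versus control.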

MDA-MB-231 [2] = experiment: Cytotoxicity against human MDA-MB-231 cells assessed as growth inhibition after 24 hrs by MTT assay; type: functional, cell-based; settings: for IC50: MDA-MB-231, 24 h; method in brief: as §1
MCF7 [3] = experiment: Cytostatic activity against human MCF7 cells assessed as inhibition of DNA synthesis after 24 hrs by [3H]thymidine incorporation assay; type: functional, cell-based
Method in brief: (§2)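 Cells kept in DMEM with 10% FBS and penicillin/streptomycin at 37 °C. Seeded in 6-well plates and grown to about 80% confluency, in DMEM without phenol red with 10% CPSR1. Exposed to a range of concentrations plus 0.5 μCi [³H]-thymidine for 24 h at 37 °C. Cells trypsinized and washed with cold PBS until wash dpm matched the reagent control. Uptake counted by liquid scintillation as dpm/well. IC50 is mean ± S.D. of four independent experiments.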

MDA-MB-231 [4] = experiment: Cytostatic activity against human MDA-MB-231 cells assessed as inhibition of DNA synthesis after 24 hrs by [3H]thymidine incorporation assay; type: functional, cell-based; method in brief: as §2
MCF7 [5] = experiment: Inhibition of collagen synthesis in human MCF7 cells assessed as 5-[3H]-proline incorporation into proteins susceptible to action of bacterial collagenase after 24 hrs; type: functional, cell-based
Method in brief: (§3)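 Cells labelled 24 h in growth medium with 5-[³H]proline (5 μCi/mL, 28 Ci/mmol) at a range of compound concentrations. Collagen share of incorporated label found by digesting proteins with purified Clostridium histolyticum collagenase (Peterkofsky method). Cell and medium fractions combined. IC50 is the mean ± S.D. of three independent experiments run in duplicate.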

MDA-MB-231 [6] = experiment: Inhibition of collagen synthesis in human MDA-MB-231 cells assessed as 5-[3H]-proline incorporation into proteins susceptible to action of bacterial collagenase after 24 hrs; type: functional, cell-based; method in brief: as §3
Carbonic anhydrase 1 = Carbonic anhydrase 1 (Homo sapiens, UniProt P00915); experiment: Inhibition of human carbonic anhydrase 1-mediated CO2 hydration preincubated for 15 mins by stopped-flow assay
Carbonic anhydrase 2 = Carbonic anhydrase 2 (Homo sapiens, UniProt P00918); experiment: Inhibition of human carbonic anhydrase 2-mediated CO2 hydration preincubated for 15 mins by stopped-flow assay
Carbonic anhydrase 9 = Carbonic anhydrase 9 (Homo sapiens, UniProt Q16790); experiment: Inhibition of human carbonic anhydrase 9-mediated CO2 hydration preincubated for 15 mins by stopped-flow assay
Carbonic anhydrase 12 = Carbonic anhydrase 12 (Homo sapiens, UniProt O43570); experiment: Inhibition of human carbonic anhydrase 12-mediated CO2 hydration preincubated for 15 mins by stopped-flow assay
Carbonic anhydrase 12, sequence (O43570 whole entry): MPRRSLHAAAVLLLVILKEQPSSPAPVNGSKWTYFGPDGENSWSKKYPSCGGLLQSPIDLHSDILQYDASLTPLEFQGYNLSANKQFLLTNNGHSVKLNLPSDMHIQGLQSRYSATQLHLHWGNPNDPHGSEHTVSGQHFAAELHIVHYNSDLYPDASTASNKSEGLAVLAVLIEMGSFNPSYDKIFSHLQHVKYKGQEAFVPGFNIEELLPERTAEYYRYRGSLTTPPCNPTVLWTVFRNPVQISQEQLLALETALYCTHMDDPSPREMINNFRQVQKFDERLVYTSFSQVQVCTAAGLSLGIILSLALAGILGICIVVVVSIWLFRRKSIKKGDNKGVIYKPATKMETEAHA

Carbonic anhydrase 1, sequence (P00915 whole entry): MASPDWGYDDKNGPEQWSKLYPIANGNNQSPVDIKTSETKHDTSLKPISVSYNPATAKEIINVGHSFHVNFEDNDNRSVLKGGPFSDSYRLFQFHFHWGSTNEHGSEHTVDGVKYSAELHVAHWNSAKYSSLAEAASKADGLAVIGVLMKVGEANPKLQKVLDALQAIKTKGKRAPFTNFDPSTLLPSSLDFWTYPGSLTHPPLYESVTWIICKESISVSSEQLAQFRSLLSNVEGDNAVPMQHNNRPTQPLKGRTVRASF

SMILES: CCOc1ccc(S(=O)(=O)N2CCN(C)CC2)cc1-c1nnc2c(n1)c(C)nn2C
- growth inhibition (GI) (MCF7 [1]): Dose-dependent effect
- IC50 (MCF7 [1]): 110 µM
- growth inhibition (GI) (MDA-MB-231 [2]): Dose-dependent effect
- IC50 (MDA-MB-231 [2]): 115 µM
- IC50 (MCF7 [3]): 140 µM
- inhibition (MCF7 [3]): Dose-dependent effect
- IC50 (MDA-MB-231 [4]): 152 µM
- inhibition (MDA-MB-231 [4]): Dose-dependent effect

SMILES: CCOc1ccc(S(=O)(=O)N2CCCC2)cc1-c1nnc2c(n1)c(C)nn2C
- growth inhibition (GI) (MCF7 [1]): Dose-dependent effect
- IC50 (MCF7 [1]): 112 µM
- growth inhibition (GI) (MDA-MB-231 [2]): Dose-dependent effect
- IC50 (MDA-MB-231 [2]): 120 µM
- IC50 (MCF7 [3]): 130 µM
- inhibition (MCF7 [3]): Dose-dependent effect
- IC50 (MDA-MB-231 [4]): 159 µM
- inhibition (MDA-MB-231 [4]): Dose-dependent effect

SMILES: Cc1nn(C)c2nnc(Nc3ccc(S(=O)(=O)NCCN4CCOCC4)cc3)nc12
- inhibition (MCF7 [3]): Dose-dependent effect
- inhibition (MDA-MB-231 [4]): Dose-dependent effect
- IC50 (MCF7 [5]): 140 µM
- IC50 (MDA-MB-231 [6]): 137 µM
- Ki (Carbonic anhydrase 1): > 50 µM
- Ki (Carbonic anhydrase 2): 0.719 µM
- Ki (Carbonic anhydrase 9): 0.824 µM
- Ki (Carbonic anhydrase 12): 0.0062 µM

SMILES: Cc1nn(C)c2nnc(Nc3ccc(S(=O)(=O)N4CCCC4)cc3)nc12
- inhibition (MCF7 [3]): Dose-dependent effect
- inhibition (MDA-MB-231 [4]): Dose-dependent effect
- IC50 (MCF7 [5]): > 200 µM
- IC50 (MDA-MB-231 [6]): > 200 µM
- Ki (Carbonic anhydrase 1): > 50 µM
- Ki (Carbonic anhydrase 2): 0.0063 µM
- Ki (Carbonic anhydrase 9): 0.652 µM
- Ki (Carbonic anhydrase 12): 0.0081 µM

SMILES: Cc1nn(C)c2nnc(Nc3ccc(S(N)(=O)=O)cc3)nc12
- Ki (Carbonic anhydrase 1): 0.27 µM
- Ki (Carbonic anhydrase 2): 0.008 µM
- Ki (Carbonic anhydrase 9): 0.0438 µM
- Ki (Carbonic anhydrase 12): 0.0079 µM

SMILES: Cc1nn(C)c2nnc(Nc3ccc(S(=O)(=O)N4CCNCC4)cc3)nc12
- inhibition (MCF7 [3]): Dose-dependent effect
- inhibition (MDA-MB-231 [4]): Dose-dependent effect
- IC50 (MCF7 [5]): 175 µM
- IC50 (MDA-MB-231 [6]): 180 µM
- Ki (Carbonic anhydrase 1): > 50 µM
- Ki (Carbonic anhydrase 2): 0.703 µM
- Ki (Carbonic anhydrase 9): > 50 µM
- Ki (Carbonic anhydrase 12): 0.0057 µM

SMILES: Cc1nn(C)c2nnc(Nc3ccc(S(=O)(=O)N4CCCNCC4)cc3)nc12
- inhibition (MCF7 [3]): Dose-dependent effect
- inhibition (MDA-MB-231 [4]): Dose-dependent effect
- IC50 (MCF7 [5]): 133 µM
- IC50 (MDA-MB-231 [6]): 135 µM
- Ki (Carbonic anhydrase 1): > 50 µM
- Ki (Carbonic anhydrase 2): 0.918 µM
- Ki (Carbonic anhydrase 9): > 50 µM
- Ki (Carbonic anhydrase 12): 0.0059 µM

SMILES: Cc1nn(C)c2nnc(Nc3ccccc3)nc12
- Ki (Carbonic anhydrase 1): > 50 µM
- Ki (Carbonic anhydrase 2): 0.826 µM
- Ki (Carbonic anhydrase 9): 0.082 µM
- Ki (Carbonic anhydrase 12): 0.009 µM

SMILES: CCOc1ccc(S(=O)(=O)N2CCCNCC2)cc1-c1nnc2c(n1)c(C)nn2C
- growth inhibition (GI) (MCF7 [1]): Dose-dependent effect
- IC50 (MCF7 [1]): 123 µM
- growth inhibition (GI) (MDA-MB-231 [2]): Dose-dependent effect
- IC50 (MDA-MB-231 [2]): 130 µM
- IC50 (MCF7 [3]): 129 µM
- inhibition (MCF7 [3]): Dose-dependent effect
- IC50 (MDA-MB-231 [4]): 115 µM
- inhibition (MDA-MB-231 [4]): Dose-dependent effect

SMILES: Cc1nn(C)c2nnc(Nc3ccc(S(=O)(=O)NCCN)cc3)nc12
- inhibition (MCF7 [3]): Dose-dependent effect
- inhibition (MDA-MB-231 [4]): Dose-dependent effect
- IC50 (MCF7 [5]): 112 µM
- IC50 (MDA-MB-231 [6]): 95 µM
- Ki (Carbonic anhydrase 1): > 50 µM
- Ki (Carbonic anhydrase 2): 0.0621 µM
- Ki (Carbonic anhydrase 9): 0.0237 µM
- Ki (Carbonic anhydrase 12): 0.0071 µM

SMILES: Cc1nn(C)c2nnc(S(C)(=O)=O)nc12
- Ki (Carbonic anhydrase 1): > 50 µM
- Ki (Carbonic anhydrase 2): 0.774 µM
- Ki (Carbonic anhydrase 9): 0.089 µM
- Ki (Carbonic anhydrase 12): 0.0066 µM

SMILES: Cc1nn(C)c2nnc(Nc3ccc(S(=O)(=O)N4CCOCC4)cc3)nc12
- inhibition (MCF7 [3]): Dose-dependent effect
- inhibition (MDA-MB-231 [4]): Dose-dependent effect
- IC50 (MCF7 [5]): > 200 µM
- IC50 (MDA-MB-231 [6]): > 200 µM

SMILES: CCOc1ccc(S(=O)(=O)NCCO)cc1-c1nnc2c(n1)c(C)nn2C
- growth inhibition (GI) (MCF7 [1]): Dose-dependent effect
- IC50 (MCF7 [1]): > 200 µM
- growth inhibition (GI) (MDA-MB-231 [2]): Dose-dependent effect
- IC50 (MDA-MB-231 [2]): > 200 µM
- IC50 (MCF7 [3]): > 200 µM
- inhibition (MCF7 [3]): Dose-dependent effect
- IC50 (MDA-MB-231 [4]): > 200 µM
- inhibition (MDA-MB-231 [4]): Dose-dependent effect

SMILES: CCOc1ccc(S(=O)(=O)N2CCOCC2)cc1-c1nnc2c(n1)c(C)nn2C
- growth inhibition (GI) (MCF7 [1]): Dose-dependent effect
- IC50 (MCF7 [1]): 181 µM
- growth inhibition (GI) (MDA-MB-231 [2]): Dose-dependent effect
- IC50 (MDA-MB-231 [2]): 189 µM
- IC50 (MCF7 [3]): 148 µM
- inhibition (MCF7 [3]): Dose-dependent effect
- IC50 (MDA-MB-231 [4]): 160 µM
- inhibition (MDA-MB-231 [4]): Dose-dependent effect

SMILES: CCOc1ccc(S(=O)(=O)NCCN)cc1-c1nnc2c(n1)c(C)nn2C
- growth inhibition (GI) (MCF7 [1]): Dose-dependent effect
- IC50 (MCF7 [1]): 190 µM
- growth inhibition (GI) (MDA-MB-231 [2]): Dose-dependent effect
- IC50 (MDA-MB-231 [2]): > 200 µM
- IC50 (MCF7 [3]): > 200 µM
- inhibition (MCF7 [3]): Dose-dependent effect
- IC50 (MDA-MB-231 [4]): 200 µM
- inhibition (MDA-MB-231 [4]): Dose-dependent effect

SMILES: O=C(O)CCCc1ccc(N(CCCl)CCCl)cc1 [CHLORAMBUCIL]
- growth inhibition (GI) (MCF7 [1]): Dose-dependent effect
- growth inhibition (GI) (MDA-MB-231 [2]): Dose-dependent effect
- inhibition (MCF7 [3]): Dose-dependent effect
- inhibition (MDA-MB-231 [4]): Dose-dependent effect
- IC50 (MCF7 [5]): 52 µM
- IC50 (MDA-MB-231 [6]): 72 µM

SMILES: Cc1nn(C)c2nnc(Nc3ccc(S(=O)(=O)NCCO)cc3)nc12
- inhibition (MCF7 [3]): Dose-dependent effect
- inhibition (MDA-MB-231 [4]): Dose-dependent effect
- IC50 (MCF7 [5]): > 200 µM
- IC50 (MDA-MB-231 [6]): > 200 µM
- Ki (Carbonic anhydrase 1): > 50 µM
- Ki (Carbonic anhydrase 2): 0.772 µM
- Ki (Carbonic anhydrase 9): 0.0265 µM
- Ki (Carbonic anhydrase 12): 0.0075 µM

SMILES: CCOc1ccc(S(=O)(=O)NCCN2CCOCC2)cc1-c1nnc2c(n1)c(C)nn2C
- growth inhibition (GI) (MCF7 [1]): Dose-dependent effect
- IC50 (MCF7 [1]): 132 µM
- growth inhibition (GI) (MDA-MB-231 [2]): Dose-dependent effect
- IC50 (MDA-MB-231 [2]): 136 µM
- IC50 (MCF7 [3]): 145 µM
- inhibition (MCF7 [3]): Dose-dependent effect
- IC50 (MDA-MB-231 [4]): 156 µM
- inhibition (MDA-MB-231 [4]): Dose-dependent effect

SMILES: Cc1nn(C)c2nnc(Nc3ccc(S(=O)(=O)N4CCN(C)CC4)cc3)nc12
- inhibition (MCF7 [3]): Dose-dependent effect
- inhibition (MDA-MB-231 [4]): Dose-dependent effect
- IC50 (MCF7 [5]): 47 µM
- IC50 (MDA-MB-231 [6]): 58 µM
- Ki (Carbonic anhydrase 1): > 50 µM
- Ki (Carbonic anhydrase 2): 0.667 µM
- Ki (Carbonic anhydrase 9): > 50 µM
- Ki (Carbonic anhydrase 12): 0.0053 µM

SMILES: CCOc1ccc(S(=O)(=O)N2CCCCC2)cc1-c1nnc2c(n1)c(C)nn2C
- growth inhibition (GI) (MCF7 [1]): Dose-dependent effect
- IC50 (MCF7 [1]): 105 µM
- growth inhibition (GI) (MDA-MB-231 [2]): Dose-dependent effect
- IC50 (MDA-MB-231 [2]): 98 µM
- IC50 (MCF7 [3]): 112 µM
- inhibition (MCF7 [3]): Dose-dependent effect
- IC50 (MDA-MB-231 [4]): 126 µM
- inhibition (MDA-MB-231 [4]): Dose-dependent effect

SMILES: Cc1nn(C)c2nnc(Nc3ccc(S(=O)(=O)N4CCCCC4)cc3)nc12
- inhibition (MCF7 [3]): Dose-dependent effect
- inhibition (MDA-MB-231 [4]): Dose-dependent effect
- IC50 (MCF7 [5]): 163 µM
- IC50 (MDA-MB-231 [6]): 145 µM
- Ki (Carbonic anhydrase 1): > 50 µM
- Ki (Carbonic anhydrase 2): 0.492 µM
- Ki (Carbonic anhydrase 9): > 50 µM
- Ki (Carbonic anhydrase 12): 0.0062 µM

SMILES: CCOc1ccc(S(=O)(=O)N2CCNCC2)cc1-c1nnc2c(n1)c(C)nn2C
- growth inhibition (GI) (MCF7 [1]): Dose-dependent effect
- IC50 (MCF7 [1]): 172 µM
- growth inhibition (GI) (MDA-MB-231 [2]): Dose-dependent effect
- IC50 (MDA-MB-231 [2]): 182 µM
- IC50 (MCF7 [3]): 150 µM
- inhibition (MCF7 [3]): Dose-dependent effect
- IC50 (MDA-MB-231 [4]): 164 µM
- inhibition (MDA-MB-231 [4]): Dose-dependent effect
